# From PubChem BioAssay
# MEKK3 PB1 HTS: modulators (inhibitors or enhancers) of MEK5 binding to human MEKK3 PB1 domain. 290,000 tested, 1.4% active. binding response (% of control), % at 10 µM. bead-based flow cytometry, Alexa488-MEK5 binding to MEKK3; actives lie on both sides; 0 = blocked by unlabeled MEK5, 100 = vehicle. AID 1529. Q99759;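 active means binding response more than 3 SD above or below the average of its plate-row segment, actives on both sides; inconclusive means wells at one plate position flagged as instrument error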;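 further: Alexa488 bead fluorescence after subtracting the streptavidin-only scavenger bead signal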
# Target sequence (Q99759 whole entry, looked up, the tested form may be a part): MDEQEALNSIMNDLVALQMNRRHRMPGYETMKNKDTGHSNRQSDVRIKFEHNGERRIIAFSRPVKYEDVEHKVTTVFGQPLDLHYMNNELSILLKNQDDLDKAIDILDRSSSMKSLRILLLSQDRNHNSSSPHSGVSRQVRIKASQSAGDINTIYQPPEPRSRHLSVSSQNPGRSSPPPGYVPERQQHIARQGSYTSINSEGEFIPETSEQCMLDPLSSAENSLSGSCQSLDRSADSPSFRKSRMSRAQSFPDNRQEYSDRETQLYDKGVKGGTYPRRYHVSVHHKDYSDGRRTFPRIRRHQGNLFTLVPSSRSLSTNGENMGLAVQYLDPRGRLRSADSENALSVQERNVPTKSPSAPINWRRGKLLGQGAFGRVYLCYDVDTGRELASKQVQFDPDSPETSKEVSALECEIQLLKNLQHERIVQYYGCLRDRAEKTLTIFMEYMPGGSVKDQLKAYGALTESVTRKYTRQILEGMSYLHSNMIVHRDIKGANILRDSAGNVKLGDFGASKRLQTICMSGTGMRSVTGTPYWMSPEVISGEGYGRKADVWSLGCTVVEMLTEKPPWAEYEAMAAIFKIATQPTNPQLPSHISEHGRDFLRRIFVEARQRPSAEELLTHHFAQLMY
# MEKK2 WT-MEK5: raises or lowers MEK5 binding to wildtype human MEKK2 PB1 domain | Q9Y2U5 | bead flow cytometry, Alexa488-MEK5 binding to MEKK2 WT; actives lie on both sides | binding response (% of control), % at 10 µM | 290,000 tested, 1.1% active | AID 1531; in the data active means binding response below about 67% or above about 130%; inconclusive means no clear call, values can overlap the other calls; inactive means in between
# MEKK2 mut-MEK5: signal of MEK5 binding to mutant human MEKK2 PB1 domain; 290,000 tested, 0.35% active; percent response, % at 10 µM; bead flow cytometry, Alexa488-MEK5 binding to MEKK2 mutant; AID 1530; in the data active means percent response above about 24%, passing the limit was not always enough
# IMP-1 inh: inhibitors of Pseudomonas aeruginosa IMP-1 metallo-beta-lactamase | 290,000 tested, 0.45% active | purified IMP-1, nitrocefin hydrolysis, epi-absorbance fluorescence | inhibition, % at 5.6 µM | AID 1556;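 active means inhibition above the mean plus 3 SD of all compounds in the same screening run, cut at about 4.5% in these data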;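 further: 0% = IMP-1 with DMSO and 100% = DMSO wells lacking enzyme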
#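 Assay system: purified recombinant IMP-1 beta-lactamase. Input: IMP-1 0.2 nM before substrate addition. Buffer or medium: Zinc- and detergent-supplemented HEPES buffer, pH 7.1. Schedule: 25 °C, 15 min preincubation, 25 min reaction. Signal: Epi-absorbance fluorescence, 480 nm excitation, 530 nm emission. Evaluation: percent inhibition from optical density relative to buffer-blank wells.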
# VIM-2 inh: inhibitors of Pseudomonas aeruginosa VIM-2 metallo-beta-lactamase. purified VIM-2, nitrocefin hydrolysis, epi-absorbance fluorescence. inhibition, % at 5.6 µM. 290,000 tested, 0.89% active;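 active means inhibition above the mean of all tested compounds plus 3 SD, cutoff set per screening run, cut at about 7.5% in these data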;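 further: red hydrolysis product quenches plate fluorescence so inhibitors raise well fluorescence; 0% = enzyme with DMSO and 100% = DMSO without enzyme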
# * = called active by the depositor; ? = inconclusive; / = no result given; [ ] = remark or other dose. Hits are enriched below; roughly 3.4% of the tested compounds scored in any of these assays.
SMILES,MEKK3 PB1 HTS,MEKK2 WT-MEK5,MEKK2 mut-MEK5,IMP-1 inh,VIM-2 inh
CCOc1cccc2sc(N(CCN(C)C)C(=O)/C=C/c3cccs3)nc12,105.0,144.0*,26.0*,-0.7,-1.3
Nc1c(Cl)ncnc1N1CCN(c2ncnc(Cl)c2N)CC1,106.0,106.0,1.0,-2.8,-1.5
CN1Cc2sc(NC(=S)NC(=O)c3ccccc3)c(C#N)c2CC1(C)C,93.0,-14.0*,11.0,-1.8,-1.6
Cc1ccc(C=Nc2cccnc2N)cc1,101.0,102.0,0.0,4.8*,0.8
COc1ccc(C(=O)c2cc([N+](=O)[O-])ccc2N2CCCC2)cc1,132.0*,106.0,1.0,-1.4,-0.3
C=C1c2cc(OC)ccc2NC(=O)N1CC,102.0,104.0,2.0,5.8*,1.5
Cc1cc(-c2[nH]nc3c2C(c2cccc(O)c2)C(C#N)=C(N)O3)c(C)s1 (stereo not drawn),78.0,81.0,-13.0,6.8*,3.0
COc1ccc(Br)c2oc(SC)cc(=O)c12,85.0,91.0,-5.0,-5.9,9.2*
COc1ccc(C(CCN2CCCCC2)c2c(O)cc(OC)cc2OC)cc1 (stereo not drawn),94.0,96.0,2.0,/,/
CCC1CCCCN1CCCNC(=O)c1cc2c(=O)[nH]c3ccccc3c2n1C (stereo not drawn),103.0,111.0,8.0,-1.9,8.9*
CCOC(=O)c1ccc(NS(=O)(=O)c2cc3c(cc2C)NC(=O)CO3)cc1,100.0,105.0,3.0,-3.1,-2.5
O=C(CSc1n[nH]c(-c2ccccn2)n1)Nc1ccccc1F,102.0,101.0,0.0,-3.6,9.6*
c1ccc(C2(Cn3ccc4ccccc43)OCCO2)cc1,95.0,12.0*,3.0,-2.2,-2.0
CN1CCN(c2ccc(NC(=O)c3cc([N+](=O)[O-])ccc3N3CCOCC3)cc2)CC1,95.0,99.0,-2.0,-2.4,12.2*
Cn1c2ccccc2c2nnc(SCc3ccc4nonc4c3)nc21,97.0,96.0,-4.0,-3.1,-1.6
COc1ccc(-n2c(CNC(=O)COc3ccc(Cl)cc3Cl)n[nH]c2=S)cc1,99.0,90.0,-10.0,-2.5,-2.0
Cc1nnc2ccc(-c3cccc(NC(=O)c4ccc(Br)o4)c3)nn12,106.0,103.0,-1.0,-2.9,10.2*
CCN1CCCC1CN(Cc1cc2ccc(C)cc2[nH]c1=O)C(=S)Nc1ccc(OC)cc1 (stereo not drawn),96.0,98.0,-2.0,-0.9,-1.5
CC(O)c1nc2ccc(C(=O)O)cc2[nH]1 (stereo not drawn),92.0,93.0,1.0,8.7*,1.2
COC(=O)c1ccc(N(C(=O)c2ccco2)C(C(=O)NC2CCCC2)c2ccco2)cc1 (stereo not drawn),83.0,103.0,2.0,4.5*,2.8
C=CCN(C(=O)CCc1ccccc1OC)c1nc(-c2ccc(S(C)(=O)=O)cc2)cs1,102.0,95.0,-4.0,4.6*,1.1
O=C1/C(=C/c2ccc([N+](=O)[O-])cc2)C=C(c2ccccc2)N1c1ccccc1,90.0,83.0,-4.0,-1.4,-2.2
CCc1cc2c(=O)n(Cc3ccco3)c(SCC(=O)N3CCCc4ccccc43)nc2s1,111.0,103.0,2.0,6.0*,3.0
O=C(CCNC(=O)c1ccccc1)N=Nc1c(O)[nH]c2ccccc12,93.0,93.0,94.0*,-0.8,-0.3
Cc1nc(CCNC(=O)CC2C(=O)NCCN2Cc2ccccc2)sc1C (stereo not drawn),98.0,102.0,-2.0,5.0*,-0.8
SMILES,MEKK3 PB1 HTS,MEKK2 WT-MEK5,MEKK2 mut-MEK5,IMP-1 inh,VIM-2 inh
Cc1cnnc2c1-c1nonc1CC2,110.0,106.0,3.0,4.5*,-2.2
Cc1c(/C=N/NC(=O)c2cccnc2)c2ccccc2n1Cc1ccccc1,105.0,62.0*[inhibitor],110.0*,-3.3,-2.9
COc1ccc2oc(=O)c(N3C(=O)c4ccccc4C3=O)cc2c1,99.0,96.0,-3.0,-0.8,-2.1
Cn1c2ccccc2c(=O)c2ccc(C#Cc3ccccn3)cc21,94.0,90.0,-7.0,1.4,10.3*
COc1ccc(/C=N/NC(=O)c2ccc(-c3ccccc3)cc2)cc1O,104.0,101.0,-1.0,-4.5,-2.7
Cc1cccc(C)c1-n1c(C)cc(/C=N\Nc2ccc([N+](=O)[O-])cn2)c1C,105.0,81.0,10.0,2.7,-6.4
O=C(Nc1ccnn1C1CCN(C/C=C/c2ccccc2)CC1)C1CCCC1,106.0,124.0,12.0,-0.5,0.7
C=CCOC(=O)C1=C[C@H](c2csc3ccccc23)C[C@H](OCCCCO)O1,97.0,95.0,-2.0,/,/
O=C(N/N=C/c1ccc2nccnc2c1)c1cccc([N+](=O)[O-])c1,99.0,102.0,-2.0,-2.3,-4.8
CCC(C)[C@@H](N)C(=O)N/N=C/c1ccc2ncccc2c1 (stereo partly drawn),119.0,107.0,0.0,0.8,7.8*
CCN(CC)CCNC(=O)c1ccc(Cl)c(S(=O)(=O)Nc2ccccc2OC)c1,99.0,103.0,-2.0,5.4*,-0.6
O=C(O)CC/C(=C\c1ccccc1[N+](=O)[O-])c1nc2ccccc2s1,/,/,/,-1.9,8.8*
COc1ccc(-c2cc(-c3cc(F)ccc3O)[nH]n2)cc1OC,99.0,130.0,8.0,5.2*,-3.5
CC(C)N=C(NC#N)SCC(=O)NC(C)(C)C,103.0,103.0,6.0,-2.1,0.3
O=C(Nc1scc(-c2cccs2)c1C(=O)O)c1cccs1,95.0,94.0,-2.0,15.3*,2.7
COc1ccc(/C=N/NC(=O)c2cc(C(C)(C)C)[nH]n2)cc1COc1ccc(F)cc1F,101.0,96.0,1.0,-2.7,-3.0
CC1CN(S(=O)(=O)c2cccc(C(=O)OCc3cc(=O)oc4cc(O)ccc34)c2)CC(C)O1 (stereo not drawn),105.0,100.0,2.0,-3.7,0.4
C=CCN(C(=O)Cc1cccs1)c1nc(-c2ccc(S(C)(=O)=O)cc2)cs1,98.0,96.0,-2.0,5.3*,0.9
COc1ccc(-n2c(SCCNCCO)nc3sc4c(c3c2=O)CCCC4)cc1,108.0,144.0*,24.0*,-4.9,3.4
COc1ccc(C)c2sc(N(CCN(C)C)C(=O)/C=C/c3cccs3)nc12,103.0,145.0*,13.0,0.7,0.9
Cc1cc(C)n(-c2nc(N(C)C)nc(N3CCOCC3)n2)n1,102.0,103.0,-1.0,-1.3,0.2
COc1ccc(CN2CCN(C(C)C(=O)NC(C)c3ccc(F)cc3)CC2)cc1F (stereo not drawn),104.0,102.0,-4.0,-4.9,-0.2
CCN1CCN(c2ccc(NC(=O)c3ccc4c(c3)[nH]c(=O)n4Cc3ccc(F)cc3)cc2)CC1,102.0,108.0,-1.0,-1.7,9.2*
Cc1ccc(OC(=O)N2CCOCC2)cc1,99.0,94.0,1.0,-2.1,-2.7
COc1ccc(C2C(C(=O)c3cccs3)=C(O)C(=O)N2c2nncs2)cc1 (stereo not drawn),99.0,98.0,-2.0,-2.4,5.2
N#C/C(=C/c1ccc(-c2ccc(S(N)(=O)=O)cc2)o1)C(=O)Nc1ccccc1,102.0,101.0,7.0,0.6,-2.8
CN(CCCC[C@H](CNCc1ccc(-c2ccccc2)cc1)N1C[C@H](c2ccccc2)N(CCc2ccc(Cl)c(Cl)c2)C(=O)C1=O)Cc1ccc(-c2ccccc2)cc1,113.0,228.0*,78.0*,/,/
